Each structure is given as a SMILES string. Converted amounts (≈) assume the structure as drawn. The source made the active and inactive calls. No cut-off for these calls is given here.

Data set [1] relates to Streptococcus pneumoniae. The data set can be described thus: Antibacterial activity against erythromycin-resistant Streptococcus pneumoniae by broth microdilution method. It counts as functional, organism-based. Put shortly:
(§1)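 CLSI M07-A7 broth microdilution MIC. Medium was cation-adjusted Mueller-Hinton broth. For S. pneumoniae it was Mueller-Hinton supplemented with 5% lysed horse blood. CLSI quality-control strains were included as appropriate.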

Data set [2] has as its system Staphylococcus aureus. The data set can be described thus: Antibacterial activity against methicillin-resistant Staphylococcus aureus isolate OC11696 assessed as log reduction in bacterial growth at 4 times MIC measured at 24 hrs by time-kill assay. Format: functional. The method, boiled down: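 Overnight MRSA cultures were diluted into fresh cation-adjusted Mueller-Hinton broth to about 5 × 10^6 CFU/ml. […] Samples were plated serially diluted on trypticase soy agar, and CFU were counted after 20-24 h at 37°C. Value is the log10 decrease at 24 h from the starting inoculum; detection limit 100 CFU.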

Data set [3] can be described thus: Plasma protein binding in rat infected with gram-positive bacteria. Format: ADME, cell-free. Conditions: read-out: PPB (converted).
For data set [4], the system named is Streptococcus pneumoniae. The data set is described as follows: Antibacterial activity against Streptococcus pneumoniae isolate OC6585 assessed as log reduction in bacterial growth at 2 times MIC measured at 6 hrs by time-kill assay. It counts as functional. The method, boiled down: (§2)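 Drug was diluted from 50× stocks made in water or acidified water. Samples were taken at 6 and 24 h and serially diluted onto TSA-5% sheep blood plates. Plates were incubated 20–24 h at 37°C in 5% CO2 before counting CFU. Log10 titer change is given relative to the starting inoculum.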

For data set [5], the system named is Streptococcus pneumoniae. The data set can be described thus: Antibacterial activity against Streptococcus pneumoniae isolate OC6610 assessed as log reduction in bacterial growth at 4 times MIC measured at 6 hrs by time-kill assay. Format: functional. Put shortly: as §2
Data set [6] relates to Streptococcus pneumoniae. The data set can be described thus: Antibacterial activity against Streptococcus pneumoniae ATCC 49619 by broth microdilution method. It counts as functional. The method, boiled down: (§3)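 MICs by CLSI M07-A7 broth microdilution in cation-adjusted Mueller-Hinton medium. For S. pneumoniae the medium was supplemented with 5% lysed horse blood. CLSI quality control strains were run alongside as appropriate.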
On the technique in general: In broth dilution the organism is exposed to a series of concentrations in liquid medium.

Data set [7] deals with Streptococcus pneumoniae. The data set can be described thus: Antibacterial activity against Streptococcus pneumoniae isolate OC6790 assessed as log reduction in bacterial growth at 4 times MIC measured at 24 hrs by time-kill assay. Format: functional. Put shortly:
as §2

In the next data set the test system is Providencia stuartii. The data set is described as follows: Antibacterial activity against Providencia stuartii by broth microdilution method. It counts as functional. Put shortly: as §3
Data set [8] relates to Staphylococcus aureus. The data set can be described thus: Antibacterial activity against methicillin-resistant Staphylococcus aureus isolate OC8525 harboring wild type quinolone resistance-determining region by agar dilution method. It counts as functional. Put shortly: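 CLSI agar dilution MIC on cation-adjusted Mueller-Hinton medium. These were the MIC values used for the resistance studies, and CLSI quality-control strains were included as appropriate.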

Data set [9] has as its system Streptococcus pneumoniae. The data set can be described thus: Antibacterial activity against Streptococcus pneumoniae isolate OC7368 assessed as log reduction in bacterial growth at 4 times MIC measured at 24 hrs by time-kill assay. Format: functional. The method, boiled down: as §2
The subject of data set [10] is Streptococcus pneumoniae. The data set can be described thus: Antibacterial activity against Streptococcus pneumoniae isolate OC7189 assessed as log reduction in bacterial growth at 2 times MIC measured at 6 hrs by time-kill assay. It counts as functional. Put shortly: as §2
In data set [11] the test system is Streptococcus pneumoniae. The data set can be described thus: Antibacterial activity against Streptococcus pneumoniae isolate OC6585 by broth microdilution method. Format: functional. Put shortly: as §1
The subject of the next data set is Haemophilus influenzae. The data set is described as follows: Antibacterial activity against Haemophilus influenzae by broth microdilution method. Format: functional. Put shortly:
as §3

Data set [12] has as its system Streptococcus pneumoniae. The data set can be described thus: Antibacterial activity against Streptococcus pneumoniae isolate OC7348 assessed as log reduction in bacterial growth at 4 times MIC measured at 6 hrs by time-kill assay. It counts as functional. The method, boiled down: as §2
Data set [13] has as its system Streptococcus pneumoniae. The data set is described as follows: Antibacterial activity against Streptococcus pneumoniae isolate OC7348 assessed as log reduction in bacterial growth at 2 times MIC measured at 24 hrs by time-kill assay. Format: functional. The method, boiled down:
as §2

For `COc1c(N2CCC/C(=C(\F)CN)C2)c(F)cc2c(=O)c(C(=O)O)cn(C3CC3)c12` [ACORAFLOXACIN], in the data set with Streptococcus pneumoniae [1], the result was Active. Further, the deltalog10CFU/ml was determined as 6.5 in the data set on Staphylococcus aureus [2]; 3.9 in the data set on Streptococcus pneumoniae [4]; 3.5 in the data set with Streptococcus pneumoniae [5]; 6.8 with Streptococcus pneumoniae [7]; 6.9 in the data set with Streptococcus pneumoniae [9]; 4 with Streptococcus pneumoniae [10]. Besides, the deltalog10CFU/ml is given as 3.6 in the data set on Streptococcus pneumoniae [12] and 7 in the data set on Streptococcus pneumoniae [13]. For the same molecule, the fraction unbound in data set [3] is 0.44. For the same molecule, the MIC50 against Streptococcus pneumoniae [6] is 0.015 mg/L (≈ 0.0358 µM); with Providencia stuartii it was 2 mg/L (≈ 4.77 µM); in the data set on Haemophilus influenzae it was 0.008 mg/L (≈ 0.0191 µM). Moreover, the MIC90 in the data set on Streptococcus pneumoniae [6] was 0.12 mg/L (≈ 0.286 µM); against Providencia stuartii, 4 mg/L (≈ 9.54 µM); against Haemophilus influenzae, 0.015 mg/L (≈ 0.0358 µM). The figures for the MIC against Staphylococcus aureus [8], against Streptococcus pneumoniae [11] and with Haemophilus influenzae were 0.012 mg/L (≈ 0.0286 µM), 0.25 mg/L (≈ 0.596 µM) and 0.008 mg/L (≈ 0.0191 µM), respectively.

For the origin of these results see ChEMBL document CHEMBL1255444, “In vitro antibacterial activities of JNJ-Q2, a new broad-spectrum fluoroquinolone” (Antimicrob Agents Chemother, 2010).
